Here are results for 96 compounds from ChEMBL document CHEMBL4513216, “Probing the Open Global Health Chemical Diversity Library for Multistage-Active Starting Points for Next-Generation Antimalarials” (ACS Infect Dis, 2020).

The structures appear in SMILES notation.

This series is described as follows: Toxicity liver stage against HepG2, at 10uM. The format is cell-based. Set-up: test concentration 10 uM, cell line HepG2-A16-CD81EGFP. The conditions noted are these: human, HepG2-A16-CD81EGFP cells; read-out: INHIBITION
The method in brief:
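Uninfected HepG2-A16-CD81EGFP cells, 3 × 10^3 per well, 1536-well, plated on prespotted compound at 10 μM final, parasite-free screening media added to match infected plates; puromycin 10 μM positive, DMSO 0.5% negative; run in parallel with 48 h PbLuc assay at 37 °C, 5% CO2; viability by CellTiter-Glo luminescence, normalized to controls.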
Consider `CSc1nc2ccsc2c(=O)n1CC(=O)N(C)c1ccccc1`, for which the cytotoxicity at 10 µM was -5.57%.

For the compound `Cc1sc(-n2cnnn2)c(C(=O)NC(C)C)c1C`, the cytotoxicity at 10 µM amounted to 2.83%.

As for `CN(C)CCNC(=O)Cn1cnc2cc(NC(=O)C3CC3)ccc21`, the cytotoxicity at 10 µM is -14.3%.

Consider `CN1[C@@H](C(=O)NCC2CC2)C[C@@H]2CN(Cc3ccco3)C[C@@H]21`, for which the cytotoxicity at 10 µM came out at 4.68%.

Turning to `N#Cc1ccc(NCc2cc3n(n2)CCCN(C(=O)C2CCC2)C3)nc1`, the cytotoxicity at 10 µM was -127%.

With `Cc1csc(C2CCCN(C(=O)c3c(C)nn4cccnc34)C2)n1` (stereo unspecified), the cytotoxicity at 10 µM was -10.4%.

In the case of `CC[C@H]1CN2CC[C@H]1C[C@@H]2CNCc1cccc(C#N)c1`, the cytotoxicity at 10 µM came to 5.96%.

Consider `COc1cc(N2C[C@H]3OCC[C@H]3[C@H](C(=O)N3CCCC3)C2)ncn1`, for which the cytotoxicity at 10 µM is 4.99%.

Consider `N#Cc1cccc(OCCN2CCCC(c3noc(C4CC4)n3)C2)c1` (stereo unspecified), for which the cytotoxicity at 10 µM is -0.276%.

For the compound `Cc1cccnc1NC(=O)C1CCN(C(=O)C(C)C)CC1`, the cytotoxicity at 10 µM was 6.7%.

Turning to `Cc1ccc2c(c1)C(NC(C)C)CC21CCNCC1` (stereo unspecified), the cytotoxicity at 10 µM was -10.6%.

On to `Cn1cc(Cl)c(C(=O)N2CCCN(C3Cc4ccccc4C3)CC2)n1`, for which the cytotoxicity at 10 µM is -4.86%.

Regarding `COc1cc(C(=O)NC(CC(=O)O)c2cccs2)cc(Cl)c1OC` (stereo unspecified), the cytotoxicity at 10 µM was found to be 4.31%.

Turning to `O=C(NCC1CC1)C1CN(Cc2ccncc2)Cc2ccnn2C1` (stereo unspecified), the cytotoxicity at 10 µM was -0.902%.

Consider `Cc1[nH]c2ccc(C#N)cc2c1CCNc1ncnc2c1CCNCC2`, for which the cytotoxicity at 10 µM is -11.2%.

Turning to `CC1=C(C(N)=O)C(c2cn(C)nc2C)N2C(=O)CSC2=N1` (stereo unspecified), the cytotoxicity at 10 µM turned out to be 4.43%.

For `COCC(=O)N1CC[C@]2(O)CCN(Cc3ccsc3)C[C@@H]2C1`, the cytotoxicity at 10 µM is 0.196%.

As to `Cc1cc(COc2ccc(OC3CCCCNC3=O)cc2)on1` (stereo unspecified), the cytotoxicity at 10 µM was found to be 13.4%.

`CN(C)c1nccc(CNS(=O)(=O)c2ccc(F)c(Cl)c2)n1`: the cytotoxicity at 10 µM is -140%.

As to `CN(Cc1cccc(-n2cccn2)c1)C(=O)c1cccc(N(C)C)c1`, the cytotoxicity at 10 µM is -0.809%.

`Cc1cc(CN(Cc2cccs2)CC2CCCO2)on1` (stereo unspecified): the cytotoxicity at 10 µM was -10.1%.

`COc1cccc(-c2cnc3n2CCC32CCN(C(C)=O)CC2)c1`: the cytotoxicity at 10 µM was -2.05%.

Take `COc1ccc(CN2C[C@H]3CCC[C@@H](CN(C)C)[C@H]3C2)cn1`: the cytotoxicity at 10 µM came to 4.65%.

Turning to `CC(C)N1CCCC(Cc2nccnc2Cl)CC1` (stereo unspecified), the cytotoxicity at 10 µM was -3.97%.

Take `CN(C)C1COC2(CCN(Cc3ccncc3)CC2)C1` (stereo unspecified): the cytotoxicity at 10 µM is -69.2%.

For `CCc1noc(C2CCCCN2C(=O)c2ccn(C3CCCC3)n2)n1` (stereo unspecified), the cytotoxicity at 10 µM was 11.8%.

For `O=c1[nH]nc2c(N3CCC(NC4CCOCC4)CC3)nccn12`, the cytotoxicity at 10 µM was found to be 7.19%.

As to `Cc1cnn(C2CCCN(C(=O)COc3ccc(C(N)=O)cc3)C2)c1` (stereo unspecified), the cytotoxicity at 10 µM was -0.0295%.

Consider `Cc1nc(C)n(CC2CN(CCCOc3ccc(F)cc3)CCO2)n1` (stereo unspecified), for which the cytotoxicity at 10 µM is -4.26%.

Take `CCOc1ccc(N(CCC#N)C(=O)c2ccc(OC)nc2)cc1`: the cytotoxicity at 10 µM was determined as 2.52%.

Consider `CC(=O)NCCNc1nc(C2CCCC2)nc2c1cnn2C`, for which the cytotoxicity at 10 µM came to 7.39%.

On to `CN1CCCN(c2nccc(-c3cncnc3C3CCCCC3)n2)CC1`, for which the cytotoxicity at 10 µM is -6.25%.

Take `COc1ccc(C(=O)Nc2ccc3c(c2)C(=O)NC3)cc1Br`: the cytotoxicity at 10 µM is 3.53%.

In the case of `Cc1cc(NC(=O)CN2CCn3c(nnc3-c3ccccc3)C2)no1`, the cytotoxicity at 10 µM was -2.38%.

Take `Cc1noc(-c2c[nH]nc2C2CCCN2C(=O)c2ccccc2)c1C` (stereo unspecified): the cytotoxicity at 10 µM was -8.77%.

Turning to `O=C(c1ccnn1COc1ccc(Cl)cc1)N1CCCC1`, the cytotoxicity at 10 µM is -2.34%.

For the compound `O=C(Nc1cccc(F)c1)N1CCC(CO)(Nc2ccccc2)CC1`, the cytotoxicity at 10 µM is -5.04%.

Regarding `O=C(NCCc1cccs1)[C@]12COC[C@H]1CN(c1ncccn1)C2`, the cytotoxicity at 10 µM is -109%.

Take `COc1ccc2c(c1)CCCN(C(C)C(=O)NC(C)C)C2` (stereo unspecified): the cytotoxicity at 10 µM is 9.56%.

As for `Cc1ccc(CNC(=O)CCC(=O)NCCC(C)C)o1`, the cytotoxicity at 10 µM was -9.74%.

As to `CN(C)CCn1ccnc1C1CCN(C(=O)CCc2cccnc2)CC1`, the cytotoxicity at 10 µM was -2.21%.

Consider `O=C(c1cccnc1)N1C[C@@H]2OCC(=O)N(Cc3cccnc3)[C@@H]2C1`, for which the cytotoxicity at 10 µM was 2.08%.

In the case of `O=C1COC2(CCN(Cc3nccs3)CC2)CN1c1ccccc1`, the cytotoxicity at 10 µM is -114%.

As to `CN(C)C(=O)COC1COC2(CCN(c3ncccn3)CC2)C1` (stereo unspecified), the cytotoxicity at 10 µM is -72.8%.

Turning to `CCOCc1cccc(NC(=O)C2COCCO2)c1` (stereo unspecified), the cytotoxicity at 10 µM turned out to be 3.96%.

As to `CCN1CC(C(=O)N2CCc3cc(C(=O)N(C)C)n(C)c3C2)CCC1=O` (stereo unspecified), the cytotoxicity at 10 µM was -48.1%.

Consider `CN1CCO[C@@H]2CN(S(=O)(=O)c3ccccc3)CC[C@@H]2C1`, for which the cytotoxicity at 10 µM was -0.461%.

Regarding `CN(C)[C@H]1C[C@@H](Cc2cc(CO)on2)C1(C)C`, the cytotoxicity at 10 µM was 0.994%.

Take `O=c1[nH]c2nc(NCC3CCCO3)ncc2c(=O)n1-c1ccc(F)cc1` (stereo unspecified): the cytotoxicity at 10 µM is -5.89%.

Consider `CN1CCN(C(=O)[C@H]2CC[C@@H]3[C@@H](CCN3Cc3ccsc3)O2)CC1`, for which the cytotoxicity at 10 µM is 1.07%.

Regarding `Nc1cc(CC2COc3ccccc3C2)ccn1` (stereo unspecified), the cytotoxicity at 10 µM is -0.911%.

As to `OCCN1CCN(Cc2cc3c(cc2Br)OCCO3)CC1`, the cytotoxicity at 10 µM came out at 7.59%.

In the case of `CC1CCN(C(=O)c2sccc2-n2cnnn2)CC1`, the cytotoxicity at 10 µM turned out to be 9.33%.

For the compound `CCOC(=O)CC(c1ccc(OC)cc1)c1c(O)n[nH]c1C` (stereo unspecified), the cytotoxicity at 10 µM was -0.244%.

Turning to `Cc1nc(CN2CCC(CNC(=O)CCC3CCCC3)CC2)oc1C`, the cytotoxicity at 10 µM was -1.29%.

`CCCc1cc(N2CCCC2Cn2nc(C)cc2C)n2ncnc2n1` (stereo unspecified): the cytotoxicity at 10 µM stood at 2.48%.

Take `CCSc1ccc(C(C)NC(=O)CNS(C)(=O)=O)cc1` (stereo unspecified): the cytotoxicity at 10 µM was determined as 10.4%.

In the case of `Cc1ncc2c(n1)C1(CCN(C(=O)C3CC3)CC1)OCC2`, the cytotoxicity at 10 µM is 6.02%.

For `OC1(Cn2ccc3ncccc32)CCN(Cc2cccnc2)CC1`, the cytotoxicity at 10 µM is 5.72%.

Take `Cc1cc(NC(=O)N(Cc2ccc(C#N)cc2)C(C)C)no1`: the cytotoxicity at 10 µM was -17%.

As for `N#CCCN(Cc1ccco1)C(=O)CCCc1ccccc1`, the cytotoxicity at 10 µM was determined as 73.1%.

Consider `Cn1cnnc1Sc1ccc(NC(=O)C2CC2)cc1Cl`, for which the cytotoxicity at 10 µM is 0.118%.

Turning to `CC1=Nc2c(c(O)nn2C2CCOCC2)C(c2cccnc2)S1` (stereo unspecified), the cytotoxicity at 10 µM is 5.11%.

As for `Cc1ccc(NC(=O)NCCCc2n[nH]c(N)c2C#N)cc1`, the cytotoxicity at 10 µM was -4.71%.

In the case of `O=C(NCCCn1nc2ccccn2c1=O)Nc1ccc(F)cc1F`, the cytotoxicity at 10 µM is -7.43%.

Take `Cc1nc(S(=O)(=O)N2CCCCc3ccccc32)cn1C`: the cytotoxicity at 10 µM is -2.38%.

Turning to `CC(=O)Nc1nc(C(=O)N2CCCC(n3ccnc3)C2)cs1` (stereo unspecified), the cytotoxicity at 10 µM was -3.44%.

For `O=C(NCc1ccccc1CO)C1COc2ccccc21` (stereo unspecified), the cytotoxicity at 10 µM is 12.3%.

For `O=C1[C@H]2CN(S(=O)(=O)C3CC3)C[C@H]2CN1Cc1cccnc1`, the cytotoxicity at 10 µM was -0.0545%.

For `CN(C)C(=O)Cn1c(C2CC2)c(CN2CCC(O)CC2)c2cccnc21`, the cytotoxicity at 10 µM was -4.9%.

Take `Cc1nc2ccccc2nc1CN(C)C1CCCN(c2cccnn2)C1` (stereo unspecified): the cytotoxicity at 10 µM is -9.71%.

On to `CCOCCc1nc(CCc2ccccc2)n[nH]1`, for which the cytotoxicity at 10 µM came to 10.3%.

Take `CCOc1ccc(C(=O)CC(SC2CCCCC2)C(=O)O)cc1` (stereo unspecified): the cytotoxicity at 10 µM stood at 6.73%.

Regarding `O=C1N(c2ccsc2)CCC12CCCN(Cc1cccnc1)C2` (stereo unspecified), the cytotoxicity at 10 µM was -128%.

Take `Cc1nnc2n1CCN(C(=O)c1cc(Br)c[nH]1)C2`: the cytotoxicity at 10 µM is -10.7%.

Turning to `Cc1cc2[nH]c(O)nc2cc1NCc1ccc(F)cc1`, the cytotoxicity at 10 µM came to 16.1%.

Turning to `CCCc1nnnn1CC(=O)NCc1cccc(C)c1`, the cytotoxicity at 10 µM was -3.94%.

Consider `Cc1nonc1C1CCCN1C(=O)CCc1cc2n(n1)CCCNC2` (stereo unspecified), for which the cytotoxicity at 10 µM is -5.65%.

`Cc1cncnc1C1CCN(C(=O)CN(C)C)CC1`: the cytotoxicity at 10 µM was -7.91%.

As to `CNC(=O)C1CCN(S(C)(=O)=O)CC1`, the cytotoxicity at 10 µM is -4.81%.

As for `CN1CCC(Cc2noc(-c3cccc(Oc4ncccn4)c3)n2)CC1`, the cytotoxicity at 10 µM is -5.21%.

Turning to `COCCC(=O)N1CCCC1c1csc(Nc2ncccn2)n1` (stereo unspecified), the cytotoxicity at 10 µM was -4.33%.

Take `CCC[C@H]1CN(S(=O)(=O)c2ccc(CC)s2)C[C@@H]1N`: the cytotoxicity at 10 µM was 4.69%.

In the case of `Cn1nc2c(c1NC(=O)c1cccs1)CCC2`, the cytotoxicity at 10 µM was determined as 6.16%.

As for `Cc1noc(C)c1CNCC1(COc2cccnc2)C[C@@H](O)[C@@H](O)C1` (stereo partly specified), the cytotoxicity at 10 µM is -2.36%.

Regarding `Cc1ccc2nc(CN3CCCCC3CCN3CCOCC3)cn2c1` (stereo unspecified), the cytotoxicity at 10 µM is 3.28%.

Turning to `CN1CC2(CCN(Cc3cc(Cl)ccc3OCC(=O)O)CC2)OC1=O`, the cytotoxicity at 10 µM is 1.6%.

For the compound `Cn1cc([C@@H]2CN(S(=O)(=O)c3cccnc3)C[C@H]2N)c2ccncc21`, the cytotoxicity at 10 µM is -0.57%.

`CNC(=O)[C@@H]1CN(C(=O)COC)C[C@H]1c1ccnc(N2CCCC2)n1`: the cytotoxicity at 10 µM worked out at 2.75%.

Take `Cc1cccc(C)c1OC1CN(C(=O)C2CCN(C(=O)N(C)C)CC2)C1`: the cytotoxicity at 10 µM is 2.69%.

Take `COc1cc2cc3c(nc2cc1OC)OCCN(Cc1ccco1)C3`: the cytotoxicity at 10 µM was -0.116%.

Turning to `CCOc1ccc(CN(C)C2CCN(c3cc(C)nn3C)C2=O)cc1` (stereo unspecified), the cytotoxicity at 10 µM was 1.66%.

For `COc1cccc2cc(CNCc3ccnc(N4CCOCC4)c3)oc12`, the cytotoxicity at 10 µM was -8.55%.

For the compound `CCOCC1CCN(C(=O)C(c2ccc(F)cc2)N(C)C)CC1` (stereo unspecified), the cytotoxicity at 10 µM came out at 1.31%.

As to `Cc1nc2n(n1)CC(NCc1nc(-c3cccnc3)no1)CC2` (stereo unspecified), the cytotoxicity at 10 µM is -3.44%.

On to `COc1ccc(C(=O)NCC(c2cccn2C)N2CCCC2)cc1OC` (stereo unspecified), for which the cytotoxicity at 10 µM was 6.86%.
